What all share (format): cell-based
Assay [1] concerns the target T1, Protein cereblon/von Hippel-Lindau disease tumor suppressor (Homo sapiens, UniProt P40337+Q96SW2). Nature of the assay: Protac activity at VHL/CRBN in HEK293 cells assessed as induction of CRBN protein degradation after 4 hrs by Western blot analysis. The method, boiled down: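 HEK293 cells seeded at 1 × 10⁶ per well overnight, exposed 4 h to a compound concentration series (0.1% v/v final DMSO), lysed in RIPA, and immunoblotted on equal Bradford-quantified protein. CRBN bands were normalised to β-tubulin and expressed relative to mean DMSO vehicle. DC50 was estimated by fitting band intensity against log[concentration].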
(Immunoblotting shows a protein as a band on a membrane.)
Target sequence in this assay (P40337 whole entry): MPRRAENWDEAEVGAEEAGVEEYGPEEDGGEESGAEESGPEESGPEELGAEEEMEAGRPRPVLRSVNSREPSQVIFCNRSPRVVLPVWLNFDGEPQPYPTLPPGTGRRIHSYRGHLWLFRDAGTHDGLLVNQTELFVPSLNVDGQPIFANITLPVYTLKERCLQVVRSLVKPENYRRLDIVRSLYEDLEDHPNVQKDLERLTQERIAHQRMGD
Target sequence in this assay (Q96SW2 whole entry): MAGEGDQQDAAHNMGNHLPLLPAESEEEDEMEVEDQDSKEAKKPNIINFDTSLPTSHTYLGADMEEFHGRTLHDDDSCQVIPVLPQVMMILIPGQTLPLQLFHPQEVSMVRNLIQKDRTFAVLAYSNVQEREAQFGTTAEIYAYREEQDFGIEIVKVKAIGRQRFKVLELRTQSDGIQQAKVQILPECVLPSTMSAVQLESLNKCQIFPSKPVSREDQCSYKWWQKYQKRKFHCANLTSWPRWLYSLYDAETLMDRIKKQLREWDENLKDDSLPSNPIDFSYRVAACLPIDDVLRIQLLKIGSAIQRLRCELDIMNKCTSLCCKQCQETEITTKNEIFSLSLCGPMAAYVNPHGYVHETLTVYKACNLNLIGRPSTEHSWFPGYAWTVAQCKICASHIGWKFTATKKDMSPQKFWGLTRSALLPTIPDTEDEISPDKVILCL

Assay [2] has as its target T1, Protein cereblon/von Hippel-Lindau disease tumor suppressor. Nature of the assay: Protac activity at VHL/CRBN in HEK293 cells assessed as pVHL19 protein abundance at 1 uM after 4 hrs by Western blot analysis relative to DMSO. The method, boiled down: (§1)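 HEK293 cells (DMEM, 10% FBS, penicillin/streptomycin, L-glutamine; 37 °C, 5% CO2; ≤30 passages) seeded at 1 × 10⁶ per well overnight, then treated with compound at 0.1% v/v final DMSO. Cells were lysed in RIPA with protease inhibitors and benzonase, then clarified. Equal Bradford-quantified protein was immunoblotted for CRBN/VHL. Bands were normalised to β-tubulin and expressed as % of mean 0.1% DMSO vehicle.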
Target sequence in this assay (P40337 whole entry, looked up): as the sequence (P40337 whole entry) above
Target sequence in this assay (Q96SW2 whole entry, looked up): as the sequence (Q96SW2 whole entry) above

The target is the same in assay [3]. Nature of the assay: Protac activity at VHL/CRBN in HEK293 cells assessed as CRBN protein abundance at 1 uM after 2 hrs by Western blot analysis relative to DMSO. The method, boiled down: as §1
Target sequence in this assay (P40337 whole entry, looked up): as the sequence (P40337 whole entry) above
Target sequence in this assay (Q96SW2 whole entry, looked up): as the sequence (Q96SW2 whole entry) above
The target is the same in assay [4]. Nature of the assay: Protac activity at VHL/CRBN in human HeLa cells assessed as pVHL19 protein abundance at 1 uM after 8 hrs by Western blot analysis relative to DMSO. The method, boiled down: (§2)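 HeLa cells seeded overnight, then exposed to 1 µM compound (0.1% v/v DMSO final) over a time course. Cells were DPBS-washed and RIPA-lysed with protease inhibitors and benzonase; equal protein was loaded. Immunoblots for CRBN and VHL isoforms were quantified against β-tubulin and reported relative to the averaged 0.1% DMSO vehicle.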
Target sequence in this assay (P40337 whole entry, looked up): as the sequence (P40337 whole entry) above
Target sequence in this assay (Q96SW2 whole entry, looked up): as the sequence (Q96SW2 whole entry) above

Assay [5] shares this target. Nature of the assay: Protac activity at VHL/CRBN in human HeLa cells assessed as pVHL30 protein abundance at 1 uM after 8 hrs by Western blot analysis relative to DMSO. The method, boiled down: as §2
Target sequence in this assay (P40337 whole entry, looked up): as the sequence (P40337 whole entry) above
Target sequence in this assay (Q96SW2 whole entry, looked up): as the sequence (Q96SW2 whole entry) above
The target is the same in assay [6]. Nature of the assay: Protac activity at VHL/CRBN in human HeLa cells assessed as pVHL19 protein abundance at 50 nM after 4 hrs by Western blot analysis relative to DMSO. The method, boiled down:
(§3)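 HeLa cells (5 × 10⁵, DMEM + 10% FBS, 37 °C, 5% CO₂, ≤30 passages) seeded overnight, then treated 4 h with compound at single or graded concentrations (0.1% v/v DMSO final). RIPA lysates equalised by Bradford; SDS-PAGE and anti-CRBN/anti-VHL immunoblots; bands normalised to β-tubulin and expressed as % of mean DMSO vehicle. DC₅₀ from fit of band intensity versus log[concentration].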
Target sequence in this assay (P40337 whole entry, looked up): as the sequence (P40337 whole entry) above
Target sequence in this assay (Q96SW2 whole entry, looked up): as the sequence (Q96SW2 whole entry) above

Assay [7] has the same target. Nature of the assay: Protac activity at VHL/CRBN in human HeLa cells assessed as pVHL19 protein abundance at 1000 nM after 4 hrs by Western blot analysis relative to DMSO. The method, boiled down: as §3
Target sequence in this assay (P40337 whole entry, looked up): as the sequence (P40337 whole entry) above
Target sequence in this assay (Q96SW2 whole entry, looked up): as the sequence (Q96SW2 whole entry) above
Assay [8] shares this target. Nature of the assay: Protac activity at VHL/CRBN in human HeLa cells assessed as induction of CRBN degradation after 4 hrs by Western blot analysis. The method, boiled down:
as §3
Target sequence in this assay (P40337 whole entry): as the sequence (P40337 whole entry) above
Target sequence in this assay (Q96SW2 whole entry): as the sequence (Q96SW2 whole entry) above

Assay [9] has the same target. Nature of the assay: Protac activity at VHL/CRBN in human HeLa cells assessed as induction of VHL degradation at 1 uM after 1 to 24 hrs by Western blot analysis. Conditions: time hrs 1-24. The method, boiled down: as §2

Molecules are shown by their SMILES. The source made the active and inactive calls. The rule behind the calls is not given here.

For the molecule `Cc1ncsc1-c1ccc(CNC(=O)[C@@H]2C[C@@H](O)CN2C(=O)[C@@H](NC(=O)COCCCCCOCCOCCCCCOCC(=O)NCCNc2cccc3c2C(=O)N(C2CCC(=O)NC2=O)C3=O)C(C)(C)C)cc1` (some centres undefined), the results for the DC50 in assay [1] and in assay [8] were 0.23 µM and 0.2 µM, respectively. The Activity stood at 101% in assay [2]; 9% in assay [3]; 100% in [4]; 116% in [5]; 95% in assay [6]; 110% in assay [7]. Moreover, in assay [9], the result was inactive.

These data come from ChEMBL document CHEMBL4665633, “Cereblon versus VHL: Hijacking E3 ligases against each other using PROTACs” (Bioorg Med Chem, 2019).
